Measured values taken from ChEMBL document CHEMBL4020804, “Minor phenolics from Angelica keiskei and their proliferative effects on Hep3B cells” (Bioorg Med Chem Lett, 2017).

Columns and labels:
Hep 3B2 [1] = experiment: Cytoprotective activity against GOX-induced oxidative stress in human Hep3B cells assessed as cell survival at 100 uM treated for 5 hrs with 15 mU/ml GOX challenge by MTT assay (reference value: 41.51 +/- 1.39%); assay type: functional; conditions: read-out: Survival
NIH3T3 [2] = experiment: Cytoprotective activity against GOX-induced oxidative stress in mouse NIH/3T3 cells assessed as cell survival at 10 uM treated for 5 hrs with 15 mU/ml GOX challenge by MTT assay (reference value: 42.71 +/- 2.10%); assay type: functional; conditions: NIH3T3, 5 h, read-out: Survival
Hep 3B2 [3] = experiment: Proliferative activity against human Hep3B cells assessed as cell viability at 100 uM after 4 days by cell counting method relative to control; assay type: functional; conditions: 96 h, read-out: Activity
How it was run: (§1)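 Hep3B kept in DMEM/10% FBS, 37°C, 5% CO2, then seeded at 1×10^5 cells/ml in medium containing compound (0.1–100 μM; DMSO-only control) in monolayer. Cells were checked daily by microscope for attachment and morphology, and counted after 4 days, in triplicate, in three independent experiments. Counts are given as % of the 0 μM group.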

NIH3T3 [4] = experiment: Cytoprotective activity against GOX-induced cytotoxicity in mouse NIH/3T3 cells assessed as LDH release at 10 uM treated for 5 hrs with 15 mU/ml GOX challenge by spectrophotometric method (reference value: 63.34 +/- 1.85%); assay type: functional
Hep 3B2 [5] = experiment: Cytoprotective activity against GOX-induced cytotoxicity in human Hep3B cells assessed as LDH release at 1 uM treated for 5 hrs with 15 mU/ml GOX challenge by spectrophotometric method (reference value: 60.94 +/- 1.18%); assay type: functional
NIH3T3 [6] = experiment: Cytoprotective activity against GOX-induced cytotoxicity in mouse NIH/3T3 cells assessed as LDH release at 1 uM treated for 5 hrs with 15 mU/ml GOX challenge by spectrophotometric method (reference value: 63.34 +/- 1.85%); assay type: functional
Hep 3B2 [7] = experiment: Proliferative activity against human Hep3B cells assessed as cell viability at 0.1 uM after 4 days by cell counting method relative to control; assay type: functional; conditions: 96 h, read-out: Activity; how it was run: as §1
Hep 3B2 [8] = experiment: Cytoprotective activity against GOX-induced cytotoxicity in human Hep3B cells assessed as decrease in LDH release treated for 5 hrs with 15 mU/ml GOX challenge by spectrophotometric method; assay type: functional, cell-based
Hep 3B2 [9] = experiment: Cytotoxicity against human Hep3B cells assessed as effect on cell attachment at 0.1 to 100 uM measured every day during 4 days incubation period by microscopic method; assay type: cell-based; conditions: hep 3b2, 96 h; how it was run: as §1
NIH3T3 [10] = experiment: Cytoprotective activity against GOX-induced oxidative stress in mouse NIH/3T3 cells assessed as cell survival at 100 uM treated for 5 hrs with 15 mU/ml GOX challenge by MTT assay (reference value: 42.71 +/- 2.10%); assay type: functional; conditions: NIH3T3, 5 h, read-out: Survival
NIH3T3 [11] = experiment: Cytoprotective activity against GOX-induced oxidative stress in mouse NIH/3T3 cells assessed as cell survival at 0.1 uM treated for 5 hrs with 15 mU/ml GOX challenge by MTT assay (reference value: 42.71 +/- 2.10%); assay type: functional; conditions: NIH3T3, 5 h, read-out: Survival
Hep 3B2 [12] = experiment: Proliferative activity against human Hep3B cells assessed as cell viability at 10 uM after 4 days by cell counting method relative to control; assay type: functional; conditions: 96 h, read-out: Activity; how it was run: as §1
Hep 3B2 [13] = experiment: Cytoprotective activity against GOX-induced oxidative stress in human Hep3B cells assessed as cell survival at 10 uM treated for 5 hrs with 15 mU/ml GOX challenge by MTT assay (reference value: 41.51 +/- 1.39%); assay type: functional; conditions: read-out: Survival
NIH3T3 [14] = experiment: Cytoprotective activity against GOX-induced oxidative stress in mouse NIH/3T3 cells assessed as cell survival at 1 uM treated for 5 hrs with 15 mU/ml GOX challenge by MTT assay (reference value: 42.71 +/- 2.10%); assay type: functional; conditions: NIH3T3, 5 h, read-out: Survival
Hep 3B2 [15] = experiment: Cytoprotective activity against GOX-induced oxidative stress in human Hep3B cells assessed as cell survival at 1 uM treated for 5 hrs with 15 mU/ml GOX challenge by MTT assay (reference value: 41.51 +/- 1.39%); assay type: functional; conditions: read-out: Survival
Hep 3B2 [16] = experiment: Cytotoxicity against human Hep3B cells assessed as effect on cell morphology at 0.1 to 100 uM measured every day during 4 days incubation period by microscopic method; assay type: cell-based; conditions: hep 3b2, 96 h; how it was run: as §1
Hep 3B2 [17] = experiment: Cytoprotective activity against GOX-induced cytotoxicity in human Hep3B cells assessed as LDH release at 100 uM treated for 5 hrs with 15 mU/ml GOX challenge by spectrophotometric method (reference value: 60.94 +/- 1.18%); assay type: functional
NIH3T3 [18] = experiment: Cytoprotective activity against GOX-induced oxidative stress in mouse NIH/3T3 cells assessed as increase in cell survival treated for 5 hrs with 15 mU/ml GOX challenge by MTT assay; assay type: functional, cell-based
How it was run: (§2)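 Cells plated at 7×10^4 per well; next day exposed for 5 h to compound (0.1–100 μM) with 15 mU/ml glucose oxidase in growth medium. Viability expressed relative to GOX-free cells; α-tocopherol positive control.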

Hep 3B2 [19] = experiment: Cytoprotective activity against GOX-induced cytotoxicity in human Hep3B cells assessed as LDH release at 0.1 uM treated for 5 hrs with 15 mU/ml GOX challenge by spectrophotometric method (reference value: 60.94 +/- 1.18%); assay type: functional
Hep 3B2 [20] = experiment: Cytoprotective activity against GOX-induced cytotoxicity in human Hep3B cells assessed as LDH release at 10 uM treated for 5 hrs with 15 mU/ml GOX challenge by spectrophotometric method (reference value: 60.94 +/- 1.18%); assay type: functional
NIH3T3 [21] = experiment: Cytoprotective activity against GOX-induced cytotoxicity in mouse NIH/3T3 cells assessed as LDH release at 0.1 uM treated for 5 hrs with 15 mU/ml GOX challenge by spectrophotometric method (reference value: 63.34 +/- 1.85%); assay type: functional
NIH3T3 [22] = experiment: Cytoprotective activity against GOX-induced cytotoxicity in mouse NIH/3T3 cells assessed as LDH release at 100 uM treated for 5 hrs with 15 mU/ml GOX challenge by spectrophotometric method (reference value: 63.34 +/- 1.85%); assay type: functional
Hep 3B2 [23] = experiment: Proliferative activity against human Hep3B cells assessed as cell viability at 1 uM after 4 days by cell counting method relative to control; assay type: functional; conditions: 96 h, read-out: Activity; how it was run: as §1
NIH3T3 [24] = experiment: Cytoprotective activity against GOX-induced cytotoxicity in mouse NIH/3T3 cells assessed as decrease in LDH release treated for 5 hrs with 15 mU/ml GOX challenge by spectrophotometric method; assay type: functional, cell-based
Hep 3B2 [25] = experiment: Cytoprotective activity against GOX-induced oxidative stress in human Hep3B cells assessed as cell survival at 0.1 uM treated for 5 hrs with 15 mU/ml GOX challenge by MTT assay (reference value: 41.51 +/- 1.39%); assay type: functional; conditions: read-out: Survival
Hep 3B2 [26] = experiment: Cytoprotective activity against GOX-induced oxidative stress in human Hep3B cells assessed as increase in cell survival treated for 5 hrs with 15 mU/ml GOX challenge by MTT assay; assay type: functional, cell-based; how it was run: as §2
Hep 3B2 [27] = experiment: Proliferative activity against human Hep3B cells assessed as cell viability after 4 days by cell counting method; assay type: functional, cell-based; how it was run: as §1

Compound | viability at 100 µM (Hep 3B2 [1]) [%] | viability at 10 µM (NIH3T3 [2]) [%] | Activity (NIH3T3 [4]) [%] | Activity (Hep 3B2 [5]) [%] | Activity (NIH3T3 [6]) [%] | Activity (Hep 3B2 [8]) | viability at 100 µM (NIH3T3 [10]) [%] | viability at 0.1 µM (NIH3T3 [11]) [%] | viability at 10 µM (Hep 3B2 [13]) [%] | viability at 1 µM (NIH3T3 [14]) [%] | viability at 1 µM (Hep 3B2 [15]) [%] | Activity (Hep 3B2 [17]) [%] | Activity (NIH3T3 [18]) | Activity (Hep 3B2 [19]) [%] | Activity (Hep 3B2 [20]) [%] | Activity (NIH3T3 [21]) [%] | Activity (NIH3T3 [22]) [%] | Activity (NIH3T3 [24]) | viability at 0.1 µM (Hep 3B2 [25]) [%] | Activity (Hep 3B2 [26]) | also measured
C/C=C(/C)C(=O)O[C@@H]1c2c(ccc3ccc(=O)oc23)OC(C)(C)[C@@H]1O[C@@H]1O[C@H](CO)[C@@H](O)[C@H](O)[C@H]1O | 91.2 | 75.8 | 9.25 | 19.57 | 21.12 | Dose-dependent effect | 93.8 | 58.6 | 76.9 | 64.5 | 65.3 | 6.16 | Dose-dependent effect | 28.01 | 10.28 | 29.9 | 5.75 | Dose-dependent effect | 59.2 | Dose-dependent effect | viability at 100 µM (Hep 3B2 [3]): 114%; viability at 0.1 µM (Hep 3B2 [7]): 101%; Activity (Hep 3B2 [9]): Non-Toxic; viability at 10 µM (Hep 3B2 [12]): 113%; Activity (Hep 3B2 [16]): Non-Toxic; viability at 1 µM (Hep 3B2 [23]): 102%; Activity (Hep 3B2 [27]): Dose-dependent effect
O=C(CCc1ccc(O)cc1)c1ccc(O)cc1O [DAVIDIGENIN] | 104 | 113 | 12.69 | 18.61 | 15.74 | Dose-dependent effect | 123 | 60.6 | 94.9 | 84 | 83.4 | 4.16 | Dose-dependent effect | 22.37 | 11.83 | 24.04 | 3.1 | Dose-dependent effect | 59.3 | Dose-dependent effect | viability at 100 µM (Hep 3B2 [3]): 140%; viability at 0.1 µM (Hep 3B2 [7]): 104%; Activity (Hep 3B2 [9]): Non-Toxic; viability at 10 µM (Hep 3B2 [12]): 116%; Activity (Hep 3B2 [16]): Non-Toxic; viability at 1 µM (Hep 3B2 [23]): 106%; Activity (Hep 3B2 [27]): Dose-dependent effect
C/C(=C\Cc1c(O)ccc(C(=O)/C=C/c2ccc(O)cc2)c1O)CCC(=O)O | 74.1 | 57.8 | 18.78 | 20.34 | 20.71 | Dose-dependent effect | 74.5 | 43.2 | 57.1 | 44.7 | 45.5 | 7.6 | Dose-dependent effect | 30.97 | 16.93 | 36.37 | 6.96 | Dose-dependent effect | 44.3 | Dose-dependent effect | viability at 100 µM (Hep 3B2 [3]): 115%; viability at 0.1 µM (Hep 3B2 [7]): 100%; Activity (Hep 3B2 [9]): Non-Toxic; viability at 10 µM (Hep 3B2 [12]): 107%; Activity (Hep 3B2 [16]): Non-Toxic; viability at 1 µM (Hep 3B2 [23]): 100%; Activity (Hep 3B2 [27]): Dose-dependent effect
Cc1c(C)c2c(c(C)c1O)CC[C@@](C)(CCC[C@H](C)CCC[C@H](C)CCCC(C)C)O2 [ALPHA-TOCOPHEROL] | 79.6 | 69.1 | 15.02 | 21.14 | 22.37 | Dose-dependent effect | 77.9 | 61.2 | 70.7 | 65.8 | 66.8 | 13 | Dose-dependent effect | 25.13 | 18.89 | 26.51 | 10.51 | Dose-dependent effect | 62.2 | Dose-dependent effect | –
